Test results from ChEMBL document CHEMBL1126775, “A pharmacological, crystallographic, and quantum chemical study of new inotropic agents” (J Med Chem, 1993).
“And” between values parts separate entries of the source, which are not always exact repeats. Equal values may be shown once.

What was measured:
[1] = species: Cavia porcellus; assay: Effect on contractile force of spontaneously beating atria from reserpine treated guinea pigs at the concentration of 10 e-3 M (negative ionotropic effect); assay type: functional
[2] = species: Cavia porcellus; assay: Effect on contractile force of spontaneously beating atria from reserpine treated guinea pigs at the concentration of 10 e-5 M; assay type: functional
[3] = species: Cavia porcellus; assay: Effect on contractile force of spontaneously beating atria from reserpine treated guinea pigs at the concentration of 2 x 10 e-3 M (negative ionotropic effect); assay type: functional
[4] = species: Cavia porcellus; assay: Effect on contractile force of spontaneously beating atria from reserpine treated guinea pigs at the concentration of 5x 10 e-4 M (negative ionotropic effect); assay type: functional
[5] = species: Cavia porcellus; assay: Effect on contractile force of spontaneously beating atria from reserpine treated guinea pigs at the concentration of 5x 10 e-5 M; assay type: functional
[6] = species: Cavia porcellus; assay: Effect on frequency rate of spontaneously beating atria from reserpine treated guinea pigs at the concentration of 10 e-3 M (negative chronotropic ionotropic effect); assay type: functional
[7] = species: Cavia porcellus; assay: Effect on frequency rate of spontaneously beating atria from reserpine treated guinea pigs at the concentration of 10 e-4 M (negative chronotropic ionotropic effect); assay type: functional
[8] = species: Cavia porcellus; assay: Effect on frequency rate of spontaneously beating atria from reserpine treated guinea pigs at the concentration of 10 e-5 M; assay type: functional
[9] = species: Cavia porcellus; assay: Effect on frequency rate of spontaneously beating atria from reserpine treated guinea pigs at the concentration of 2 x 10 e-3 M (negative chronotropic ionotropic effect); assay type: functional
[10] = species: Cavia porcellus; assay: Effect on frequency rate of spontaneously beating atria from reserpine treated guinea pigs at the concentration of 5 x 10 e-4 M (negative chronotropic ionotropic effect); assay type: functional
[11] = species: Cavia porcellus; assay: Effect on contractile force of spontaneously beating atria from reserpine treated guinea pigs at the concentration of 10 e-4 M (negative ionotropic effect); assay type: functional
[12] = species: Cavia porcellus; assay: Effect on contractile force of spontaneously beating atria from reserpine treated guinea pigs at the concentration of 10 e-3 M; assay type: functional
[13] = species: Cavia porcellus; assay: Effect on contractile force of spontaneously beating atria from reserpine treated guinea pigs at the concentration of 10 e-4 M; assay type: functional
[14] = species: Cavia porcellus; assay: Effect on contractile force of spontaneously beating atria from reserpine treated guinea pigs at the concentration of 2 x 10 e-3 M; assay type: functional
[15] = species: Cavia porcellus; assay: Effect on contractile force of spontaneously beating atria from reserpine treated guinea pigs at the concentration of 5x 10 e-4 M; assay type: functional
[16] = species: Cavia porcellus; assay: Effect on frequency rate of spontaneously beating atria from reserpine treated guinea pigs at the concentration of 5 x 10 e-5 M (negative chronotropic ionotropic effect)
[17] = Logarithm of the sum of contributions of each atom to the total lipophilicity of the molecule; assay type: physicochemical; details: octanol/water
[18] = species: Cavia porcellus; assay: Inotropic effect in electrically driven left atrium from reserpine-treated guinea pig at the concentration of 10 e-4 M; assay type: functional, Cardiac atrium
How it was run: (§1)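 Atria from reserpine-pretreated guinea pigs (2 mg/kg ip, 48 and 24 h), tyramine-unresponsive only. Left atrium loaded 0.5 g, paced at 1.5 Hz with 3-ms square pulses at 10–20% above threshold. Equilibrated 90 min. Agents added cumulatively, 5 min per concentration. Isometric developed tension expressed as % increase over control.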

[19] = species: Cavia porcellus; assay: Inotropic effect in electrically driven left atrium from reserpine-treated guinea pig at the concentration of 10 e-5 M; assay type: functional, Cardiac atrium; how it was run: as §1
[20] = species: Cavia porcellus; assay: Inotropic effect in electrically driven left atrium from reserpine-treated guinea pig at the concentration of 2 x 10 e-3 M; assay type: functional, Cardiac atrium; how it was run: as §1
[21] = species: Cavia porcellus; assay: Inotropic effect in electrically driven left atrium from reserpine-treated guinea pig at the concentration of 5 x 10 e-4 M; assay type: functional, Cardiac atrium; how it was run: as §1
[22] = species: Cavia porcellus; assay: Inotropic effect in electrically driven left atrium from reserpine-treated guinea pig at the concentration of 5 x 10 e-5 M; assay type: functional, Cardiac atrium; how it was run: as §1
[23] = species: Cavia porcellus; assay: Inotropic effect in electrically driven left atrium from reserpine-treated guinea pig at the concentration of 10 e-3 M; assay type: functional, Cardiac atrium; how it was run: as §1
[24] = species: Cavia porcellus; assay: Effect on frequency rate of spontaneously beating atria from reserpine treated guinea pigs at the concentration of 10 e-3 M; assay type: functional
[25] = species: Cavia porcellus; assay: Effect on frequency rate of spontaneously beating atria from reserpine treated guinea pigs at the concentration of 10 e-4 M; assay type: functional
[26] = species: Cavia porcellus; assay: Effect on frequency rate of spontaneously beating atria from reserpine treated guinea pigs at the concentration of 2 x 10 e-3 M; assay type: functional
[27] = species: Cavia porcellus; assay: Effect on frequency rate of spontaneously beating atria from reserpine treated guinea pigs at the concentration of 5 x 10 e-4 M; assay type: functional
[28] = species: Cavia porcellus; assay: Effect on contractile force of spontaneously beating atria from reserpine treated guinea pigs at the concentration of 10 e-5 M; arrhythmias; assay type: functional

For `CC(C)(C)C(=O)c1cc(C#N)c(O)nc1C(C)(C)C`, the Increase [1] was -81.39%, the Increase [2] was 7.34% and the Increase [3] was -89.11%. The Increase [4] was -66.56%, the Increase [5] was 11.34% and the Increase [6] was -14.41%. The Increase [7] was -0.44%, the Increase [8] was 2.98% and 0.28% and the Increase [9] was -15.71%. It also gave an Increase [10] of -6.73% and an Increase [11] of -16.07%.

`CC(=O)c1cc(C(=O)O)c(O)nc1C` showed an Increase [12] of 11.48%, an Increase [13] of 5.46% and an Increase [2] of 2.63%. For the same compound, the Increase [14] was 10.83%, the Increase [15] was 9.55% and the Increase [5] was 5.72%. For the same compound, the Increase [6] was -1.43%, the Increase [7] was -5.67% and the Increase [9] was -1.39%. The Increase [10] was -2.31% and the Increase [16] was -4.2% and -4.31%.

For `Cc1[nH]c(=O)c(C#N)cc1-c1ccncc1` [MILRINONE], the logP [17] was 2.89, the Increase [18] was 34.61% and the Increase [19] was 13.25%. It also gave an Increase [20] of 37.95%, an Increase [21] of 44.72% and an Increase [22] of 22.83%. It also gave an Increase [23] of 41.96%, an Increase [12] of 33.09% and an Increase [13] of 38.76%. For the same compound, the Increase [2] was 18.25%, the Increase [14] was 29.31% and the Increase [15] was 46.52%. It also gave an Increase [5] of 31.32%, an Increase [24] of 39.2% and an Increase [25] of 35.26%. The Increase [8] was 16.41% and 28.1%, the Increase [26] was 31.79% and the Increase [27] was 43.96%.

Work on `Nc1cc(-c2ccncc2)c[nH]c1=O` [INAMRINONE] yielded a logP [17] of 2.66, an Increase [18] of 17.52% and an Increase [19] of 4.5%. For the same compound, the Increase [20] was 34.6%, the Increase [21] was 22.3% and the Increase [22] was 6.49%. For the same compound, the Increase [23] was 27%, the Increase [12] was 28.81% and the Increase [13] was 17.92%. The Increase [2] was 7.08%, the Increase [14] was 25.3% and the Increase [15] was 23.92%. It also gave an Increase [5] of 11.52%, an Increase [24] of 30.69% and an Increase [25] of 15.68%. For the same compound, the Increase [8] was 4.62% and 8.85%, the Increase [26] was 26.3% and the Increase [27] was 24.11%.

`CC1(C)CC(=O)c2cc(C(=O)O)c(O)nc2C1` showed an Increase [1] of -3.94%, an Increase [13] of 1.66% and an Increase [2] of 0.51%. It also gave an Increase [3] of -4.46%, an Increase [15] of -0.69% and an Increase [5] of 2.7%. For the same compound, the Increase [6] was -2.94%, the Increase [25] was 0.88% and the Increase [8] was 0.41% and 1.8%. The Increase [9] was -4.76% and the Increase [10] was -0.69%.

Compound `O=C1CC(c2ccccc2)Cc2nc(O)ccc21` (stereo not given) has an Increase [12] of 1.73%, an Increase [13] of 1.2% and an Increase [2] of 2.28%. For the same compound, the Increase [14] was 3.44%, the Increase [15] was 1.46% and the Increase [5] was 4.52%. It also gave an Increase [24] of 12.61%, an Increase [25] of 5.61% and an Increase [8] of 2.19%. For the same compound, the Increase [26] was 14.52%, the Increase [27] was 8.85% and the Increase [16] was -3.42%.

With `CC(=O)c1ccc(O)nc1C` the Increase [12] was 10.27%, the Increase [13] was 10.35% and the Increase [2] was 5.35%. The Increase [14] was 10.35%, the Increase [15] was 9.72% and the Increase [5] was 5.84%. The Increase [24] was 10.85%, the Increase [25] was 4.7% and the Increase [8] was 1.79% and 4.14%. It also gave an Increase [26] of 14.19% and an Increase [27] of 10.85%.

`N#Cc1cc2c(nc1O)CCCC2=O` showed an Increase [12] of 23.3%, an Increase [13] of 16.12% and an Increase [2] of 2.59%. For the same compound, the Increase [14] was 13.01%, the Increase [15] was 25.67% and the Increase [5] was 7.87%. The Increase [6] was -0.57%, the Increase [7] was -6.06% and the Increase [8] was 3.02%. It also gave an Increase [9] of -0.79%, an Increase [10] of -3.85% and an Increase [16] of -3.08%.

In the case of `O=C(O)c1cc2c(nc1O)CCCC2=O`, the Increase [28] is reported as “arrhythmias”.
